The test system of data set [1] is SiHa. The experiment in a line: Cytotoxicity against human SiHa cells assessed as reduction in cell density compound treated for 4 hrs under hypoxic condition measured after 5 days by sulforhodamine B assay. The data set is classed as functional, cell-based. In outline: (§1)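 Log-phase monolayers exposed to drug for 4 h under aerobic (20% O₂) or anoxic (<20 ppm O₂) conditions, then stained with sulforhodamine B 5 days later. IC50 interpolated as the concentration cutting cell density to 50% of same-plate controls; mean of 3–6 experiments.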
A general note: In SRB staining, fixed cells bind dye roughly in proportion to their protein.

In data set [2] the test system is SiHa. Put plainly: Ratio IC50 for human SiHa cells under oxic condition to IC50 for human SiHa cells under hypoxic condition. Type of data set: functional. In outline: (§2)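 Oxic IC50 divided by hypoxic IC50 (4 h exposure at 20% O₂ vs <20 ppm O₂, sulforhodamine B read-out 5 days later), taken as means of intraexperiment ratios over 2–6 experiments.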
The test system of data set [3] is HT-29. Put plainly: Cytotoxicity against human HT29 cells assessed as reduction in cell density compound treated for 4 hrs under oxic condition measured after 5 days by sulforhodamine B assay. Type of data set: functional, cell-based. The essentials:
as §1

The test system of data set [4] is HT-29. Put plainly: Ratio IC50 for human HT29 cells under oxic condition to IC50 for human HT29 cells under hypoxic condition. The data set is classed as functional. The essentials:
as §2

Data set [5] relates to HT-29. Put plainly: Cytotoxicity against human HT29 cells assessed as reduction in cell density compound treated for 4 hrs under hypoxic condition measured after 5 days by sulforhodamine B assay. The data set is classed as functional, cell-based. The essentials:
as §1

For data set [6], the system named is SiHa. The experiment in a line: Cytotoxicity against human SiHa cells assessed as reduction in cell density compound treated for 4 hrs under oxic condition measured after 5 days by sulforhodamine B assay. Type of data set: functional, cell-based. In outline: as §1
In data set [7] the test system is SiHa. The experiment in a line: Antitumor activity against human SiHa cells xenografted in CD1-Foxn1nu/nu nude mouse assessed as log10 clonogens/g tumor at 42 umol/kg, iv measured after 18 hrs (reference value: 7.15 +/- 0.01 to 7.62 +/- 0.2 no unit). Type of data set: functional. (In general: Xenograft models place foreign cells or tissue in a host animal.)
Data set [8] relates to SiHa. Put plainly: Antitumor activity against human SiHa cells xenografted in CD1-Foxn1nu/nu nude mouse assessed as log10 clonogens/g tumor at 42 umol/kg, iv administered 5 mins after irradiated with gamma-15 Gy measured after 18 hrs (reference value: 5.34 +/- 0.04 to 5.73 +/- 0.15 no unit). The data set is classed as functional.
The subject of data set [9] is SiHa. The experiment in a line: Antitumor activity against human SiHa cells xenografted in CD1-Foxn1nu/nu nude mouse assessed as hypoxic log10 cell kill at 42 umol/kg, iv administered 5 mins after irradiated with gamma-15 Gy measured after 18 hrs. Type of data set: functional. In outline:
(§3)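 Male nude mice bearing subcutaneous SiHa tumours, from 10⁷ cultured cells, randomised at a mean diameter of 8–10 mm. Phosphate given iv in phosphate-buffered saline with 4 equiv sodium bicarbonate, 5 min after whole-body cobalt-60 15 Gy. Tumours excised 18 h later for clonogenic assay (log10 clonogens/g), 5 mice per group. Hypoxic log cell kill = radiation + drug versus radiation alone; ANOVA with Holm-Sidak.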

The test system of data set [10] is SiHa. Put plainly: Antitumor activity against human SiHa cells xenografted in CD1-Foxn1nu/nu nude mouse assessed as log10 clonogens/g tumor at 30 umol/kg, iv administered 5 mins after irradiated with gamma-15 Gy measured after 18 hrs (reference value: 5.34 +/- 0.04 to 5.73 +/- 0.15 no unit). The data set is classed as functional.
Data set [11] has as its system SiHa. Put plainly: Antitumor activity against human SiHa cells xenografted in CD1-Foxn1nu/nu nude mouse assessed as log10 clonogens/g tumor at 30 umol/kg, iv measured after 18 hrs (reference value: 7.15 +/- 0.01 to 7.62 +/- 0.2 no unit). The data set is classed as functional.
Data set [12] concerns SiHa. Put plainly: Antitumor activity against human SiHa cells xenografted in CD1-Foxn1nu/nu nude mouse assessed as hypoxic log10 cell kill at 30 umol/kg, iv administered 5 mins after irradiated with gamma-15 Gy measured after 18 hrs. Type of data set: functional. The essentials: as §3
Data set [13] can be described thus: Aqueous solubility of the compound. Type of data set: physicochemical.
For data set [14], the system named is HT-29. The experiment in a line: Cytotoxicity against human HT29 cells under oxic condition relative to hypoxic condition. The data set is classed as functional. In outline: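 Log-phase HT29 monolayers exposed to drug for 4 h under aerobic (20% O₂) or anoxic (<20 ppm O₂) conditions, then sulforhodamine B staining 5 days later. IC50 interpolated as the concentration cutting cell density to 50% of same-plate controls. Ratio = IC50(oxic)/IC50(hypoxic), taken as the mean of intraexperiment ratios over 2–6 experiments.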

Data set [15] relates to SK-OV-3. The experiment in a line: Cytotoxicity against human SKOV3 cells under oxic condition relative to hypoxic condition. Type of data set: functional.

For orientation: pIC50 means the negative decadic logarithm of the IC50, by convention in mol/L. Broadly, the solubility is the dissolved amount per volume that the medium holds. The low end stands for a poorly soluble substance, the high end for a readily soluble substance.

pIC50: −log10 of the molar value. Bounds are passed on as bounds.

For the compound `COc1cc2cc(C(=O)N3CC(CBr)c4c3cc([N+](=O)[O-])c3cc(S(=O)(=O)NCCO)ccc43)[nH]c2c(OC)c1OC` (configuration not stated), the pIC50 in [1] was 6.57; in [3] it was 4.91; in [5], 5.87; in data set [6], 5.58. The “Ratio IC50” value in data set [2] and in data set [4] was 10 throughout.
Regarding `COc1ccc(/C=C/C(=O)N2CC(CBr)c3c2cc([N+](=O)[O-])c2cc(S(=O)(=O)NCCO)ccc32)cc1` (configuration not stated), the negative logarithm of the IC50 (pIC50) in data set [1] was 6.92; in data set [3] it was 5.61; in data set [5] it was more than 7.00; in data set [6], 5.84. Further, the “Ratio IC50” value in data set [2] was 17; in data set [4], more than 25.
`O=C(c1cc2cc(OCCN3CCOCC3)ccc2[nH]1)N1CC(CBr)c2c1cc([N+](=O)[O-])c1cc(S(=O)(=O)NCCO)ccc21` (configuration not stated): the pIC50 in data set [1] is 6.55; in data set [3], 4.65; in [5] it was 6.36; in data set [6], 4.93. Moreover, the “Ratio IC50” value came out at 43 in data set [2] and 52 in [4].
For the compound `O=C(/C=C/c1ccc(OCCN2CCOCC2)cc1)N1CC(CBr)c2c1cc([N+](=O)[O-])c1cc(S(=O)(=O)NCCO)ccc21` (configuration not stated), the pIC50 is 7.05 in data set [1], 4.95 in data set [3], 7.10 in data set [5] and 5.57 in data set [6]. The figures for the “Ratio IC50” value in [2] and in [4] were 41 and 286, respectively.
Take `COc1cc2cc(C(=O)N3CC(CCl)c4c3cc([N+](=O)[O-])c3cc(S(=O)(=O)NCCO)ccc43)[nH]c2c(OC)c1OC` (configuration not stated): the negative-log IC50 (pIC50) in [1] was 5.46; in [3], 4.55; in data set [5], 4.96; in data set [6], 4.89. Also, the results for the “Ratio IC50” value in [2] and in data set [4] were 16 and 2.1, respectively.
As for `CN(C)CCOc1ccc2[nH]c(C(=O)N3CC(CCl)c4c3cc([N+](=O)[O-])c3cc(S(=O)(=O)NCCO)ccc43)cc2c1` (configuration not stated), the pIC50 in data set [1] was 7.15; in [3] it was 5.03; in data set [5], 7.05; in [6] it was 5.70. Also, the “Ratio IC50” value is on record as 46 in data set [2] and 160 in data set [4].
With `COc1cc2cc(C(=O)N3CC(CBr)c4c3cc([N+](=O)[O-])c3cc(S(=O)(=O)NCCOP(=O)(O)O)ccc43)[nH]c2c(OC)c1OC` (configuration not stated), the values for the Activity in data set [7] and in data set [8] were 6.51 and 3.62, respectively. Also, the LCK in data set [9] is recorded as 1.84.
In the case of `COc1ccc(/C=C/C(=O)N2CC(CBr)c3c2cc([N+](=O)[O-])c2cc(S(=O)(=O)NCCOP(=O)(O)O)ccc32)cc1` (configuration not stated), the values for the Activity in [7] and in [8] were 7.07 and 4.5, respectively. Also, in data set [9], the LCK is on record as 0.87.
Regarding `O=C(c1cc2cc(OCCN3CCOCC3)ccc2[nH]1)N1CC(CBr)c2c1cc([N+](=O)[O-])c1cc(S(=O)(=O)NCCOP(=O)(O)O)ccc21` (configuration not stated), the Activity in [7] stood at 6.05; in [8], 2.6. For the same compound, in data set [9], the LCK came to 2.8.
In the case of `O=C(/C=C/c1ccc(OCCN2CCOCC2)cc1)N1CC(CBr)c2c1cc([N+](=O)[O-])c1cc(S(=O)(=O)NCCOP(=O)(O)O)ccc21` (configuration not stated), the Activity in [10] is given as 3.78; in data set [11], 7.01. Further, the LCK in [12] was 1.56.
Turning to `COc1cc2cc(C(=O)N3CC(CCl)c4c3cc([N+](=O)[O-])c3cc(S(=O)(=O)NCCOP(=O)(O)O)ccc43)[nH]c2c(OC)c1OC` (configuration not stated), the figures for the Activity in [7] and in [8] were 7.29 and 4.96, respectively. Besides, in data set [9], the LCK stood at 0.55.
On to `CN(C)CCOc1ccc2[nH]c(C(=O)N3CC(CCl)c4c3cc([N+](=O)[O-])c3cc(S(=O)(=O)NCCOP(=O)(O)O)ccc43)cc2c1` (configuration not stated), for which, in data set [13], the solubility is more than 2000 µM. Also, the Activity in [7] came to 6.89; in [8] it was 3.9. For the same compound, the LCK in data set [9] is reported as 1.83.
In the case of `CN(C)CCOc1ccc2[nH]c(C(=O)N3CC(CCl)c4c3cc([N+](=O)[O-])c3cc(S(N)(=O)=O)ccc43)cc2c1` (configuration not stated), the Ratio in data set [14] was 330; in [15] it was 275.

Values taken from ChEMBL document CHEMBL1833894, “The effect of a bromide leaving group on the properties of nitro analogs of the duocarmycins as hypoxia-activated prodrugs and phosphate pre-prodrugs for antitumor therapy” (Bioorg Med Chem, 2011).
